Activity calls are given as the source filed them. The rule behind the calls is not given here.
How the values were obtained:
Staphylococcus aureus [1] = assay: Antibiofilm activity against Staphylococcus aureus ATCC 25923 assessed as destruction of biofilm formation at 2 times MIC after 24 hrs by crystal violet staining based assay relative to control; assay type: functional
Summary of the method: (§1)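 Overnight culture brought to 0.5 McFarland in PBS, diluted 1:100 in CAMHB with 1% glucose. Inhibition: cells plus compound (in DMSO) at 2x, 1x, 0.5xMIC, 24 h at 35 °C, triplicate. Destruction: 24 h biofilm grown without drug, washed, fresh medium with compound, further 24 h. Then washed, dried, 0.1% crystal violet, solubilized in 33% acetic acid, OD 620 nm. Controls are DMSO-only and broth-only wells.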

Staphylococcus aureus [2] = assay: Antibiofilm activity against Staphylococcus aureus ATCC 25923 assessed as destruction of biofilm formation at 1 times MIC after 24 hrs by crystal violet staining based assay relative to control; assay type: functional; summary of the method: as §1
Staphylococcus aureus [3] = assay: Antibiofilm activity against Staphylococcus aureus ATCC 25923 assessed as destruction of biofilm formation at 0.5 times MIC after 24 hrs by crystal violet staining based assay relative to control; assay type: functional, organism-based; summary of the method: as §1
Enterococcus faecalis [4] = assay: Antibiofilm activity against Enterococcus faecalis ATCC 29212 assessed as inhibition of biofilm formation at 0.5 times MIC after 24 hrs by crystal violet staining based assay relative to control; assay type: functional; design: scale not given: the % may be the effect or the level left; summary of the method: as §1
Enterococcus faecalis [5] = assay: Antibiofilm activity against Enterococcus faecalis ATCC 29212 assessed as destruction of biofilm formation at 2 times MIC after 24 hrs by crystal violet staining based assay relative to control; assay type: functional; summary of the method: as §1
Staphylococcus aureus [6] = assay: Antibiofilm activity against Staphylococcus aureus UAMS-1 assessed as destruction catheter-associated biofilm formation measured after 48 hrs (reference value: 1.53 x 10^8); assay type: functional
Summary of the method: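 Plasma-coated catheters colonised for 24 h at 37 °C with gentle shaking, starting from ~1 × 10^7 CFU of MSSA UAMS-1 in biofilm medium (TSB plus glucose and NaCl). […] Medium renewed at 24 h. Catheters (n = 3) sonicated at 48 h and plated on TSA for CFU per catheter.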

Staphylococcus aureus [7] = assay: Antibacterial activity against methicillin resistant Staphylococcus aureus ATCC 700699 persisters assessed as reduction in viability at 16 times MIC by colony counting method; assay type: functional, organism-based
Summary of the method: (§2)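 Stationary-phase S. aureus from overnight CAMHB culture (35 °C, 200 rpm), washed thrice in PBS, diluted to ~5 × 10^8 CFU/ml. Incubated with antibiotic at 35 °C, 200 rpm. Aliquots taken at set times, washed, serially diluted in PBS, drop-plated (6 × 6) on TSA with 5% sheep blood. Colonies counted after 18–20 h at 35 °C. Triplicates.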

Staphylococcus aureus [8] = assay: Antibacterial activity against methicillin resistant Staphylococcus aureus ATCC 700699 persisters assessed as reduction in viability at 8 times MIC measured within 4 hrs by colony counting method; assay type: functional; settings: time hrs <=4; summary of the method: as §2
Staphylococcus aureus [9] = assay: Antibacterial activity against methicillin resistant Staphylococcus aureus ATCC 700699 persisters assessed as reduction in viability at 4 times MIC measured within 4 hrs by colony counting method; assay type: functional; settings: time hrs <=4; summary of the method: as §2
[10] = Toxicity in CD1 mouse assessed as effect on globulin level at 50 mg/kg, ip administered as single dose measured after 24 hrs; assay type: organism-based; settings: in vivo
Summary of the method: (§3)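 Male CD-1 mice, 8 weeks, 32–37 g, n = 10 per dose. Single IP injection at 5, 20 or 50 mg/kg in 0.9% saline, filter-sterilized; saline vehicle group. Blood taken by cardiac puncture 24 h later. 14 plasma markers measured on a chemistry panel, reported as mean ± SE. Toxicity judged by significance versus controls, normal ranges, dose-dependence and consistency across organ markers.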

[11] = Toxicity in CD1 mouse assessed as effect on glucose level at 50 mg/kg, ip administered as single dose measured after 24 hrs; assay type: organism-based; settings: in vivo; summary of the method: as §3
[12] = Toxicity in CD1 mouse assessed as effect on creatine level at 50 mg/kg, ip administered as single dose measured after 24 hrs; assay type: organism-based; settings: in vivo; summary of the method: as §3
[13] = Toxicity in CD1 mouse assessed as effect on sodium level at 50 mg/kg, ip administered as single dose measured after 24 hrs; assay type: organism-based; settings: in vivo; summary of the method: as §3
[14] = Toxicity in CD1 mouse assessed as effect on potassium level at 50 mg/kg, ip administered as single dose measured after 24 hrs; assay type: organism-based; settings: in vivo; summary of the method: as §3
[15] = Toxicity in CD1 mouse assessed as effect on pancreatic amylase level at 50 mg/kg, ip administered as single dose measured after 24 hrs; assay type: organism-based; settings: in vivo; summary of the method: as §3
[16] = Toxicity in CD1 mouse assessed as effect on phosphorus level at 50 mg/kg, ip administered as single dose measured after 24 hrs; assay type: organism-based; settings: in vivo; summary of the method: as §3
[17] = Toxicity in CD1 mouse assessed as effect on liver 50 mg/kg, ip administered as single dose measured after 24 hrs by TUNEL assay; assay type: organism-based; settings: in vivo
Summary of the method: (§4)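 Male CD-1 mice, single IP 50 mg/kg in saline; saline control. Acetaminophen 300 mg/kg and cisplatin 20 mg/kg IP as positive controls. At 24 h, liver and kidney paraffin-embedded, 5-µm sections, TUNEL stained with DAPI counterstain, imaged by fluorescence microscopy.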

[18] = Toxicity in CD1 mouse assessed as effect on kidney 50 mg/kg, ip administered as single dose measured after 24 hrs by TUNEL assay; assay type: organism-based; settings: in vivo; summary of the method: as §4
Staphylococcus aureus [19] = assay: Inhibition of DNA synthesis in Staphylococcus aureus ATCC 29213 at 0.25 times MIC measured by liquid scintillation counter; assay type: functional
Summary of the method: (§5)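 Early-exponential cells in CAMHB added to drug (40x stock) in triplicate, with a no-drug control. After 30 min pre-incubation at room temperature, [3H]thymidine 3.0 µCi/tube (DNA) or [3H]uridine 0.5 µCi/tube (RNA) added for 30 min at room temperature. Stopped with cold TCA, precipitate filtered and washed, then scintillation counted.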

Staphylococcus aureus [20] = assay: Inhibition of RNA synthesis in Staphylococcus aureus ATCC 29213 at 0.25 times MIC measured by liquid scintillation counter; assay type: functional; summary of the method: as §5
Staphylococcus aureus [21] = assay: Inhibition of RNA synthesis in Staphylococcus aureus ATCC 29213 at 4 times MIC measured by liquid scintillation counter; assay type: functional; summary of the method: as §5
Staphylococcus aureus [22] = assay: Inhibition of lipid synthesis in Staphylococcus aureus ATCC 29213 at 0.25 times MIC measured by liquid scintillation counter; assay type: functional
Summary of the method: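 Early-exponential cells in CAMHBII with drug in triplicate. Lipids extracted with chloroform/water, centrifuged, organic phase dried, then scintillation counted.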

Staphylococcus aureus [23] = assay: Inhibition of protein synthesis in Staphylococcus aureus ATCC 29213 at 4 times MIC measured by liquid scintillation counter; assay type: functional
Staphylococcus aureus [24] = assay: Antibacterial activity against vancomycin-intermediate susceptible Staphylococcus aureus ATCC 25923 assessed as bacterial growth inhibition by measuring fold increase in MIC between 14 passages by broth dilution method; assay type: functional
Enterococcus faecalis [25] = assay: Antibacterial activity against vancomycin-intermediate Enterococcus faecalis ATCC 29212 assessed as bacterial growth inhibition by measuring fold increase in MIC after14 passages by broth dilution method; assay type: functional, organism-based
Enterococcus faecalis [26] = assay: Antibiofilm activity against Enterococcus faecalis ATCC 29212 assessed as inhibition of biofilm formation at 0.5 times MIC after 24 hrs by crystal violet staining based assay relative to control

O=C(O)c1ccc(-n2cc(CNc3cc(F)cc(C(F)(F)F)c3)c(-c3ccc(C(F)(F)F)cc3)n2)cc1
Activity (Staphylococcus aureus [1]): 70% | Activity (Staphylococcus aureus [2]): 55% | Activity (Staphylococcus aureus [3]): inactive | Activity (Enterococcus faecalis [4]): 75% | Activity (Enterococcus faecalis [5]): 85% | Activity (Staphylococcus aureus [6]): 4.74 10^5CFU | Activity (Staphylococcus aureus [7]): Active | Activity (Staphylococcus aureus [8]): 3 log10CFU/ml | Activity (Staphylococcus aureus [9]): 2 log10CFU/ml | Activity [10]: Non-Toxic | Activity [11]: Non-Toxic | Activity [12]: Non-Toxic | Activity [13]: Non-Toxic | Activity [14]: Non-Toxic | Activity [15]: Non-Toxic | Activity [16]: Non-Toxic | Activity [17]: Non-Toxic | Activity [18]: Non-Toxic | inhibition (INH) (Staphylococcus aureus [19]): 44% | inhibition (INH) (Staphylococcus aureus [20]): 15.5% | inhibition (INH) (Staphylococcus aureus [21]): 98% | inhibition (INH) (Staphylococcus aureus [22]): 20.7% | inhibition (Staphylococcus aureus [23]): 100% | fold change (FC) (Staphylococcus aureus [24]): 2 | Activity (Enterococcus faecalis [25]): inactive | inhibition (Enterococcus faecalis [26]): Active
